# Laboratory results as given in ChEMBL document CHEMBL5649168, “Discovery of a selective catalytic p300/CBP inhibitor that targets lineage-specific tumours” (Nature, 2017).
# Key:
# Calu-6 = assay: Antiproliferative activity against human Calu-6 cells assessed as inhibition of cell viability incubated for 3 to 5 days by Celltiter-Glo luminescent assay; assay type: functional, cell-based
# AMO1 = assay: Antiproliferative activity against human AMO1 cells assessed as inhibition of cell viability incubated for 3 to 5 days by Celltiter-Glo luminescent assay; assay type: functional, cell-based
# [1] = target: Dual specificity protein kinase CLK2 (Homo sapiens, UniProt P49760); assay: Inhibition of CLK2 (unknown origin)
# [2] = target: Serine/threonine-protein kinase TAO2 (Homo sapiens, UniProt Q9UL54); assay: Inhibition of TAOK2 (unknown origin)
# NCI-H661 = assay: Antiproliferative activity against human NCI-H661 cells assessed as inhibition of cell viability incubated for 3 to 5 days by Celltiter-Glo luminescent assay; assay type: functional, cell-based
# BT-20 = assay: Antiproliferative activity against human BT-20 cells assessed as inhibition of cell viability incubated for 3 to 5 days by Celltiter-Glo luminescent assay; assay type: functional, cell-based
# [3] = target: Rho-associated protein kinase 1 (Homo sapiens, UniProt Q13464); assay: Inhibition of Rock1 (unknown origin)
# [4] = target: T1, CREB-binding protein/Histone acetyltransferase p300 (Homo sapiens, UniProt Q09472+Q92793); assay: Inhibition of p300/CBP in human 22Rv1 cells assessed as reduction in H3K18Ac level incubated for 24 hrs by Hoechst 33342 staining based high content microscopy analysis; assay type: cell-based
# Method in brief: (§1)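 Cells received an 8-point half-log dilution series from 10 µM. They were then fixed in 10% formaldehyde (10 min, RT), permeabilised with 0.1% Triton X-100 and blocked with 1% BSA for 1 h. Primary antibodies were applied overnight at 4 °C, followed by Alexa488 anti-rabbit, Alexa555 anti-mouse and Hoechst 33342 for 1 h. Fifteen fields per well were imaged and average mean intensity taken. EC50 came from a sigmoidal fit.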
# HCC4006 = assay: Antiproliferative activity against human HCC4006 cells assessed as inhibition of cell viability incubated for 3 to 5 days by Celltiter-Glo luminescent assay; assay type: functional, cell-based
# [5] = Half life in CB17 SCID mouse xenografted with LuCaP-77 CR cell at 200 mg/kg, ip administered for 7 days; assay type: ADME, organism-based; conditions: in vivo, time 7 day
# [6] = Half life in CB17 SCID mouse xenografted with LuCaP-77 CR cell at 100 mg/kg, ip administered for 7 days; assay type: ADME, organism-based; conditions: in vivo, time 7 day
# [7] = target: T1, CREB-binding protein/Histone acetyltransferase p300; assay: Inhibition of p300/CBP in human 22Rv1 cells assessed as reduction in H3K27Ac level incubated for 24 hrs by Hoechst 33342 staining based high content microscopy analysis; assay type: cell-based; method in brief: as §1
# Daudi = assay: Antiproliferative activity against human Daudi cells assessed as inhibition of cell viability incubated for 3 to 5 days by Celltiter-Glo luminescent assay; assay type: functional, cell-based
# [8] = target: Protein kinase C zeta type (Homo sapiens, UniProt Q05513); assay: Inhibition of PKCzeta (unknown origin)
# ULA = assay: Antiproliferative activity against human ULA cells assessed as inhibition of cell viability incubated for 3 to 5 days by Celltiter-Glo luminescent assay; assay type: functional, cell-based
# [9] = AUC in CB17 SCID mouse xenografted with LuCaP-77 CR cell at 50 mg/kg, ip administered for 7 days; assay type: ADME, organism-based; conditions: in vivo, time 7 day
# [10] = target: Tyrosine-protein kinase ABL1 (Homo sapiens, UniProt P00519); assay: Inhibition of Abl (unknown origin)
# [11] = target: Tyrosine-protein kinase Fyn (Homo sapiens, UniProt P06241); assay: Inhibition of Fyn (unknown origin)
# [12] = target: RAC-alpha serine/threonine-protein kinase (Homo sapiens, UniProt P31749); assay: Inhibition of Akt1 (unknown origin)
# KARPAS-299 = assay: Antiproliferative activity against human KARPAS-299 cells assessed as inhibition of cell viability incubated for 3 to 5 days by Celltiter-Glo luminescent assay; assay type: functional, cell-based
# NCI-H211 = assay: Antiproliferative activity against human NCI-H211 cells assessed as inhibition of cell viability incubated for 3 to 5 days by Celltiter-Glo luminescent assay; assay type: functional, cell-based
# SUD4 = assay: Antiproliferative activity against human SU-DHL-4 cells assessed as inhibition of cell viability incubated for 3 to 5 days by Celltiter-Glo luminescent assay; assay type: functional, cell-based
# OCI-Ly3 = assay: Antiproliferative activity against human OCILY3 cells assessed as inhibition of cell viability incubated for 3 to 5 days by Celltiter-Glo luminescent assay; assay type: functional, cell-based
# Farage = assay: Antiproliferative activity against human Farage cells assessed as inhibition of cell viability incubated for 3 to 5 days by Celltiter-Glo luminescent assay; assay type: functional, cell-based
# Aurora kinase A = Aurora kinase A (Homo sapiens, UniProt O14965); assay: Inhibition of Aurora2 (unknown origin)
# [13] = target: Casein kinase I isoform alpha (Homo sapiens, UniProt P48729); assay: Inhibition of Ck1alpha1 (unknown origin)
# U-2973 = assay: Antiproliferative activity against human U-2973 cells assessed as inhibition of cell viability incubated for 3 to 5 days by Celltiter-Glo luminescent assay; assay type: functional, cell-based
# [14] = target: Epidermal growth factor receptor (Homo sapiens, UniProt P00533); assay: Inhibition of EGFR (unknown origin)
# DU-4475 = assay: Antiproliferative activity against human DU-4475 cells assessed as inhibition of cell viability incubated for 3 to 5 days by Celltiter-Glo luminescent assay; assay type: functional, cell-based
# SK-MEL-5 = assay: Antiproliferative activity against human SK-MEL-5 cells assessed as inhibition of cell viability incubated for 3 to 5 days by Celltiter-Glo luminescent assay; assay type: functional, cell-based
# SK-MEL-2 = assay: Antiproliferative activity against human SK-MEL-2 cells assessed as inhibition of cell viability incubated for 3 to 5 days by Celltiter-Glo luminescent assay; assay type: functional, cell-based
# [15] = target: Inhibitor of nuclear factor kappa-B kinase subunit epsilon (Homo sapiens, UniProt Q14164); assay: Inhibition of IKKE (unknown origin)
# [16] = target: Mitogen-activated protein kinase 9 (Homo sapiens, UniProt P45984); assay: Inhibition of JNK2 (unknown origin)
# HL-60 = assay: Antiproliferative activity against human HL-60 cells assessed as inhibition of cell viability incubated for 3 to 5 days by Celltiter-Glo luminescent assay; assay type: functional, cell-based
# NCI-H522 = assay: Antiproliferative activity against human NCI-H522 cells assessed as inhibition of cell viability incubated for 3 to 5 days by Celltiter-Glo luminescent assay; assay type: functional, cell-based
# Pfeiffer = assay: Antiproliferative activity against human Pfeiffer cells assessed as inhibition of cell viability incubated for 3 to 5 days by Celltiter-Glo luminescent assay; assay type: functional, cell-based
# MDA-MB-231 = assay: Antiproliferative activity against human MDA-MB-231 cells assessed as inhibition of cell viability incubated for 3 to 5 days by Celltiter-Glo luminescent assay; assay type: functional, cell-based
# [17] = target: Serine/threonine-protein kinase Sgk1 (Homo sapiens, UniProt O00141); assay: Inhibition of SGK1 (unknown origin)
# [18] = Toxicity in CB17 SCID mouse xenografted with human LuCaP-77 CR cell assessed as body weight loss at 100 mg/kg, ip BID administered for 7 days relative to control; assay type: organism-based; conditions: in vivo, 168 h, time 7 day
# MDA-MB-468 = assay: Antiproliferative activity against human MDA-MB-468 cells assessed as inhibition of cell viability incubated for 3 to 5 days by Celltiter-Glo luminescent assay; assay type: functional, cell-based
# T1 sequence (Q09472 whole entry, looked up): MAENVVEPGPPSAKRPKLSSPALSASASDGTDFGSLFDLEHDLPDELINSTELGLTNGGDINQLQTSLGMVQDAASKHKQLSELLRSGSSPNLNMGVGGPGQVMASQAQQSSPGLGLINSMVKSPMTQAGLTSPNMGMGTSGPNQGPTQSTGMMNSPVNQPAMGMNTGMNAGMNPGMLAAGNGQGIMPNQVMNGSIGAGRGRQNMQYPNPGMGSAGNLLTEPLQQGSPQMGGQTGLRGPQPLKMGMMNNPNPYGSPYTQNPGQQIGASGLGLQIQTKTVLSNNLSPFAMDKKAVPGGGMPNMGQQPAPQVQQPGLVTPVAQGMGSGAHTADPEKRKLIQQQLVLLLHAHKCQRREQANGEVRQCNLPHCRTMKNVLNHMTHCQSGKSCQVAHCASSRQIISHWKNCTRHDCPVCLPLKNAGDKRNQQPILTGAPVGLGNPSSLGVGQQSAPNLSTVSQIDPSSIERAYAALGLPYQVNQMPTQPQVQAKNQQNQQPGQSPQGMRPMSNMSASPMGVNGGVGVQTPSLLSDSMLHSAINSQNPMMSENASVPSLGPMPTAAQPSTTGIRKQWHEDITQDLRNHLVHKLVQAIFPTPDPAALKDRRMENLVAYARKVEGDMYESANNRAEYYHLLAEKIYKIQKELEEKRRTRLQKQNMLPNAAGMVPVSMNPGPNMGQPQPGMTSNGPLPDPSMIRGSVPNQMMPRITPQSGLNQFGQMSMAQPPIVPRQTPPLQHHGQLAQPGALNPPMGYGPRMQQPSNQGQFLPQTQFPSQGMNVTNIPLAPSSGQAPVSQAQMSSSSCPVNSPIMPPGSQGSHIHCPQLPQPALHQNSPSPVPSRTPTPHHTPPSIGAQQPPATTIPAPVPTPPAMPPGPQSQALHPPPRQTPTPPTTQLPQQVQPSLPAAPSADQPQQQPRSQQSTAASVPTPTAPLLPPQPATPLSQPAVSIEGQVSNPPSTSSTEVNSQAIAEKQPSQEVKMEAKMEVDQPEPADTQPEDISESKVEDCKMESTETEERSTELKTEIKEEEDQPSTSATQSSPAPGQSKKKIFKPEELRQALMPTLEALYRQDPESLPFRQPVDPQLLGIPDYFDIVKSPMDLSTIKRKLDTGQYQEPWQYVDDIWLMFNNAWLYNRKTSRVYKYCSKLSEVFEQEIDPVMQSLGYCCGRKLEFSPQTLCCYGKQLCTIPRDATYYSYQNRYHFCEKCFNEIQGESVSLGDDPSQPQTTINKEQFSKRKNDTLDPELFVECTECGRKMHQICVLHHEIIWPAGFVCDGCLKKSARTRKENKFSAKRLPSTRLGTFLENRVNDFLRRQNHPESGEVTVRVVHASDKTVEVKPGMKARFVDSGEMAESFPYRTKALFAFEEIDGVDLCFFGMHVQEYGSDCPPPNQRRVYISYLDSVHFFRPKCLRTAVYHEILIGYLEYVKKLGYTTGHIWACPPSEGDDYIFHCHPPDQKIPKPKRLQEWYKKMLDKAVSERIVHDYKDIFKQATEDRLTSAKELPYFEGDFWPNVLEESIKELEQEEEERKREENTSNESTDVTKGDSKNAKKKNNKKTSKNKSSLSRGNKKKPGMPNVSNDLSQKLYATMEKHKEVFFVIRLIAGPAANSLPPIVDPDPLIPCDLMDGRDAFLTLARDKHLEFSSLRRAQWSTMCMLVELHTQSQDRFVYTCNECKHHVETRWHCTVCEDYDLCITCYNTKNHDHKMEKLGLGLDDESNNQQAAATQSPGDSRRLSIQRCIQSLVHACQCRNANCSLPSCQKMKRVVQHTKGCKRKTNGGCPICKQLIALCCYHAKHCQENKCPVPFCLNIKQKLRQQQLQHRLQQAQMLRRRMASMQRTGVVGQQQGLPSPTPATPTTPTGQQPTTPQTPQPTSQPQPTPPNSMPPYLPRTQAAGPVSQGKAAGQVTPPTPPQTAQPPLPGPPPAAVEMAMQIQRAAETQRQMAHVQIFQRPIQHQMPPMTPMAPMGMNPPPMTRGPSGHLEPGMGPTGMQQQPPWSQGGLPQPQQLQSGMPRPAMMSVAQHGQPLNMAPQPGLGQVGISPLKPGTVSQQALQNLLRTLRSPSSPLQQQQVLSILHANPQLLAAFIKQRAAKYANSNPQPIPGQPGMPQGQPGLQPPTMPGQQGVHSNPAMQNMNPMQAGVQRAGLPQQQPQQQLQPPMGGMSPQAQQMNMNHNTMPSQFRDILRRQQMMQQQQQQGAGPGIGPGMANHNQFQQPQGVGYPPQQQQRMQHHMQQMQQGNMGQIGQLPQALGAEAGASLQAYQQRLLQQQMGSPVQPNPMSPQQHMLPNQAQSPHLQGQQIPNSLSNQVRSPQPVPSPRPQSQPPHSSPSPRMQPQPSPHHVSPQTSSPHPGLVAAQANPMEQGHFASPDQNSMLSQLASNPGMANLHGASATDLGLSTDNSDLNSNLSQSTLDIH
# T1 sequence (Q92793 whole entry, looked up): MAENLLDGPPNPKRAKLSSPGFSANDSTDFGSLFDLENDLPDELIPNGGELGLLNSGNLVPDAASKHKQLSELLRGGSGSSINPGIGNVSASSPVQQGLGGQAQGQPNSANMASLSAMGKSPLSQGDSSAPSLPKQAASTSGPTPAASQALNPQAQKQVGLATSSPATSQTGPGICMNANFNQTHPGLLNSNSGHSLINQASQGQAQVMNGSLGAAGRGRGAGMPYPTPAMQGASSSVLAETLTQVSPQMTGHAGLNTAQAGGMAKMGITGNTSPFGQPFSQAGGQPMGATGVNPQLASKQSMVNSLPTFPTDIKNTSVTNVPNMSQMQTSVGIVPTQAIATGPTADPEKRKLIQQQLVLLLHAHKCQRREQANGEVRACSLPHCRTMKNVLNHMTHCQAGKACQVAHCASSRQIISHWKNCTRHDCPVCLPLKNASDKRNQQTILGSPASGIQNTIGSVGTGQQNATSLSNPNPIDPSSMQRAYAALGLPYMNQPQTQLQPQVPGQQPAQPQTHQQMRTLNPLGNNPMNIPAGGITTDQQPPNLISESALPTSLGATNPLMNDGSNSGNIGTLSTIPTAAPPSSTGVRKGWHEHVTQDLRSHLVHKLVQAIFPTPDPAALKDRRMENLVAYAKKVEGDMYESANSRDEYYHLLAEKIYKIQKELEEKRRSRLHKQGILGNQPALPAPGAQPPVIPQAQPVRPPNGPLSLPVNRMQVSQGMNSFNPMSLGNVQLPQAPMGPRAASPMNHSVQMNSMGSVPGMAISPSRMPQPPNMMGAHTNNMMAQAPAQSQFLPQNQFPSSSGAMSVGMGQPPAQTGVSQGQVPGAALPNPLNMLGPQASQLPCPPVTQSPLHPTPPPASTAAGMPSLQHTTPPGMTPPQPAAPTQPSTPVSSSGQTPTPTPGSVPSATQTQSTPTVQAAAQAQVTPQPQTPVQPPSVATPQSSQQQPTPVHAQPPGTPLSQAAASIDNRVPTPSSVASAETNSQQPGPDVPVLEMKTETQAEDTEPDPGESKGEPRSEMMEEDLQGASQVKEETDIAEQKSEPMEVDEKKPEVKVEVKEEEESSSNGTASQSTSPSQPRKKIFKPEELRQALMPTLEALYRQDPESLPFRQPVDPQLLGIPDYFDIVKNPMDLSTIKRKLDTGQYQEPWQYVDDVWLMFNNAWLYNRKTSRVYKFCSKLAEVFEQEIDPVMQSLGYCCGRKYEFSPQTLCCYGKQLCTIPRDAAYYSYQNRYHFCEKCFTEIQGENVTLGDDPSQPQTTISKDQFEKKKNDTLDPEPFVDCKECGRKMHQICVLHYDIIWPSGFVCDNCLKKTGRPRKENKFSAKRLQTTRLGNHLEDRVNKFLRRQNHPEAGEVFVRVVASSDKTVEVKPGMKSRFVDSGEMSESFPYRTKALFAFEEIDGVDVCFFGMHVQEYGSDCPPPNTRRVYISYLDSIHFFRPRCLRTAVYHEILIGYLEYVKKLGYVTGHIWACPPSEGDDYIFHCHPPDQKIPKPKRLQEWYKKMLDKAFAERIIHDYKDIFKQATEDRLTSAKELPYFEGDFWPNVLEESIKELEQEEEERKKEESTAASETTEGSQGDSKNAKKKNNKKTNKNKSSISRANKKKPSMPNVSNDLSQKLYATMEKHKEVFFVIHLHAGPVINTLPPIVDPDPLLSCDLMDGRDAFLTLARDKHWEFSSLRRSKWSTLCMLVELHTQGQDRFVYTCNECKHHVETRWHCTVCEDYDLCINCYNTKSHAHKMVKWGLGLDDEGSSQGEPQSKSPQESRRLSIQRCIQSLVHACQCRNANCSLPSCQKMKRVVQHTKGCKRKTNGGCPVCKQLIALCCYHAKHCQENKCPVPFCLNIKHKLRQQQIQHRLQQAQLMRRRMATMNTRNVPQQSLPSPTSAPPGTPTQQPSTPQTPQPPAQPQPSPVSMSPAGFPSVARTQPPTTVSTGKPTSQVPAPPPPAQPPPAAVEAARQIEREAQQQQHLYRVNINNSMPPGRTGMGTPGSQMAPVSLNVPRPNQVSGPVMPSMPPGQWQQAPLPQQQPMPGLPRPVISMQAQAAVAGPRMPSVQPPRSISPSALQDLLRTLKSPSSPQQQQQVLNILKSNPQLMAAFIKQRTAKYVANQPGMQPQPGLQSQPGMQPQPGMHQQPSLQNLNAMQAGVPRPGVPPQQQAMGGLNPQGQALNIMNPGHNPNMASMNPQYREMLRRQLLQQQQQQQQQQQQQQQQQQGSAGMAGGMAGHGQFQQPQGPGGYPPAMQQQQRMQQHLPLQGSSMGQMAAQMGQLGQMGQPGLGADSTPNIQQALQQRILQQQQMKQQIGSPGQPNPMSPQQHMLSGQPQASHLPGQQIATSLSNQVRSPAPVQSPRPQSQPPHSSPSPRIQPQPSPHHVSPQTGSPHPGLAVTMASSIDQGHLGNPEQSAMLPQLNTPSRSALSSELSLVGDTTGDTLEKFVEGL
compound,measurement,setting,value
CNC(=O)Nc1ccc2c(c1)CC[C@@]21OC(=O)N(CC(=O)N(Cc2ccc(F)cc2)[C@@H](C)C(F)(F)F)C1=O [A-485],EC50,Calu-6,8.57 µM
same,EC50,AMO1,1090 nM
same,IC50,[1],> 10 µM
same,IC50,[2],> 10 µM
same,EC50,NCI-H661,7.66 µM
same,EC50,BT-20,340 nM
same,IC50,[3],> 10 µM
same,INH,[4],3.79 µM
same,EC50,HCC4006,4.64 µM
same,half-life,[5],180 min
same,half-life,[6],102 min
same,INH,[7],0.47 µM
same,EC50,Daudi,430 nM
same,IC50,[8],> 10 µM
same,EC50,ULA,550 nM
same,AUC at 168 h,[9],91200 ng·h/mL
same,IC50,[10],> 10 µM
same,IC50,[11],> 10 µM
same,IC50,[12],> 10 µM
same,EC50,KARPAS-299,> 10 µM
same,EC50,NCI-H211,1500 nM
same,EC50,SUD4,720 nM
same,EC50,OCI-Ly3,490 nM
same,EC50,Farage,> 10 µM
same,IC50,Aurora kinase A,> 10 µM
same,IC50,[13],> 10 µM
same,EC50,U-2973,660 nM
same,IC50,[14],> 10 µM
same,EC50,DU-4475,670 nM
same,EC50,SK-MEL-5,910 nM
same,EC50,SK-MEL-2,> 10 µM
same,IC50,[15],> 10 µM
same,IC50,[16],> 10 µM
same,EC50,HL-60,> 10 µM
same,EC50,NCI-H522,3.52 µM
same,EC50,Pfeiffer,860 nM
same,EC50,MDA-MB-231,> 10 µM
same,IC50,[17],> 10 µM
same,Activity,[18],9%
same,EC50,MDA-MB-468,380 nM
